Measured values: ChEMBL document CHEMBL3046168, “Soil application of neonicotinoid insecticides for control of insect pests in wine grape vineyards” (2012)
The source made the active and inactive calls. No cut-off for these calls is given here.

Tests used:
Paralobesia [1] = test: Insecticidal activity against Paralobesia viteana infested grapevine assessed as reduction in clusters infested with moth by mid-season irrigation injection method (reference value: 11 +/- 1.9 %); format: functional; parameters: scale not given: the % may be the effect or the level left
Popillia japonica [2] = test: Insecticidal activity against Popillia japonica at 240 g/kg SC assessed as moribund behaviour measured after 3 days by irrigation injection method; format: functional, organism-based
Popillia japonica [3] = test: Insecticidal activity against Popillia japonica assessed as reduction in leaf damage measured up to 63 days post treatment by laboratory bioassay; format: functional, organism-based
Procedure, shortened: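 Leaves were taken from vines treated by irrigation injection (6 June and 6 July 2007). Four uninjured leaves per treatment plot were offered to Japanese beetles in the laboratory. Leaf area removed (cm²) was measured weekly, from 4 days before the second injection to […] after it.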

Popillia japonica [4] = test: Insecticidal activity against Popillia japonica at 240 g/kg SC assessed as moribund behaviour measured after 24 to 56 days by irrigation injection method; format: functional, organism-based
Popillia japonica [5] = test: Insecticidal activity against Popillia japonica at 240 g/kg SC measured after 1 to 24 days by irrigation injection method; format: functional, organism-based
Procedure, shortened: (§1)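 Insecticide was injected into the drip irrigation on 6 June and 6 July 2007, in seven-vine rows. Japanese beetles were counted on vines in the field at intervals after treatment. Total beetles per row were log(x+1) transformed and analysed by ANOVA with […] post hoc tests.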

Paralobesia [6] = test: Insecticidal activity against Paralobesia viteana infested grapevine assessed as reduction in clusters infested with moth by early-season irrigation injection method (reference value: 34.3 +/- 4.4 %); format: functional; parameters: scale not given: the % may be the effect or the level left
Popillia japonica [7] = test: Insecticidal activity against Popillia japonica at 240 g/kg SC assessed as reduction in leaf damage measured after 35 days by irrigation injection method (reference value: 50.97 +/- 7.2 %); format: functional; parameters: scale not given: the % may be the effect or the level left
Popillia japonica [8] = test: Insecticidal activity against Popillia japonica at 240 g/kg SC assessed as moribund behaviour measured after 10 to 19 days by irrigation injection method; format: functional, organism-based
Popillia japonica [9] = test: Insecticidal activity against Popillia japonica at 552 g/kg SC measured after 1 to 24 days by irrigation injection method; format: functional, organism-based; procedure, shortened: as §1
Popillia japonica [10] = test: Insecticidal activity against Popillia japonica at 552 g/kg SC assessed as moribund behaviour measured after 3 days by irrigation injection method; format: functional, organism-based
Popillia japonica [11] = test: Insecticidal activity against Popillia japonica at 552 g/kg SC measured after 14 days by irrigation injection method; format: functional, organism-based; procedure, shortened: as §1
Popillia japonica [12] = test: Insecticidal activity against Popillia japonica at 552 g/kg SC assessed as reduction in leaf damage measured after 35 days by irrigation injection method (reference value: 50.97 +/- 7.2 %); format: functional; parameters: scale not given: the % may be the effect or the level left
Popillia japonica [13] = test: Insecticidal activity against Popillia japonica at 552 g/kg SC measured after 24 days by irrigation injection method; format: functional, organism-based; procedure, shortened: as §1
Popillia japonica [14] = test: Insecticidal activity against Popillia japonica at 552 g/kg SC assessed as moribund behaviour measured after 24 to 56 days by irrigation injection method; format: functional, organism-based
Popillia japonica [15] = test: Insecticidal activity against Popillia japonica at 552 g/kg SC assessed as moribund behaviour measured after 10 to 19 days by irrigation injection method; format: functional, organism-based
Popillia japonica [16] = test: Insecticidal activity against Popillia japonica at 500 g/kg WG assessed as reduction in leaf damage measured after 35 days by irrigation injection method (reference value: 50.97 +/- 7.2 %); format: functional; parameters: scale not given: the % may be the effect or the level left
Popillia japonica [17] = test: Insecticidal activity against Popillia japonica at 500 g/kg WG assessed as moribund behaviour measured after 10 to 19 days by irrigation injection method; format: functional, organism-based
Popillia japonica [18] = test: Insecticidal activity against Popillia japonica at 500 g/kg WG assessed as moribund behaviour measured after 3 days by irrigation injection method; format: functional, organism-based
Popillia japonica [19] = test: Insecticidal activity against Popillia japonica at 500 g/kg WG assessed as moribund behaviour measured after 24 to 56 days by irrigation injection method; format: functional, organism-based

## CN1COCN(Cc2cnc(Cl)s2)/C1=N\[N+](=O)[O-] [THIAMETHOXAM]
Paralobesia [1]
  Activity: 7%
Popillia japonica [2]
  Activity: inactive
Popillia japonica [3]
  Activity: Active
Popillia japonica [4]
  Activity: inactive
Popillia japonica [5]
  Activity: inactive
Paralobesia [6]
  Activity: 25.3%
Popillia japonica [7]
  Activity: 27.67%
Popillia japonica [8]
  Activity: inactive

## O=[N+]([O-])/N=C1\NCCN1Cc1ccc(Cl)nc1 [IMIDACLOPRID]
Popillia japonica [9]
  Activity: Active
Paralobesia [1]
  Activity: 1%
Popillia japonica [10]
  Activity: Active
Popillia japonica [11]
  Activity: Active
Popillia japonica [12]
  Activity: 4.43%
Popillia japonica [3]
  Activity: Active
Popillia japonica [13]
  Activity: Active
Paralobesia [6]
  Activity: 11.8%
Popillia japonica [14]
  Activity: Active
Popillia japonica [15]
  Activity: Active

## CN/C(=N\[N+](=O)[O-])NCc1cnc(Cl)s1 [CLOTHIANIDINE]
Popillia japonica [16]
  Activity: 48.3%
Paralobesia [1]
  Activity: 6%
Popillia japonica [17]
  Activity: inactive
Popillia japonica [3]
  Activity: inactive
Paralobesia [6]
  Activity: 31.7%
Popillia japonica [18]
  Activity: inactive
Popillia japonica [19]
  Activity: inactive
